Data taken from ChEMBL document CHEMBL2010793, “Synthesis of novel 7-oxo and 7-hydroxy trifluoroallocolchicinoids with cytotoxic effect” (Bioorg Med Chem, 2012).

Columns and labels:
KB [1] = assay: Cytotoxicity against human KB cells assessed as inhibition of cell proliferation at 10^-6 M after 72 hrs by MTS assay; format: functional; conditions: read-out: GI
Procedure, shortened: (§1)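 KB cells seeded at 650 cells/well in 200 µl medium, dosed 24 h later with compounds from DMSO (1% DMSO final; controls DMSO only). After 72 h, MTS added for 3 h at 37 °C, A490 read; inhibition from treated/control OD ratio. Single-concentration tests in triplicate with docetaxel 2.5 10^-10 M reference; IC50 runs in separate duplicate.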

Ovis aries = species on record: Ovis aries; assay: Inhibition of sheep brain tubulin polymerization at 6.7 x 10^-5 M after 15 mins by turbidimetry analysis
Procedure, shortened: (§2)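 Microtubule protein from sheep brain, purified by two assembly/disassembly cycles (37 °C/0 °C) in 100 mM MES pH 6.6, 1 mM EGTA, 0.5 mM MgCl2. Compound with microtubule solution held 10 min at 37 °C then 5 min at 0 °C; polymerization followed by turbidity at 350 nm. Screened at 6.7 10^-5 M in triplicate, deoxypodophyllotoxin reference.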

KB [2] = assay: Cytotoxicity against human KB cells assessed as inhibition of cell proliferation at 10^-5 M after 72 hrs by MTS assay; format: functional; conditions: read-out: GI; procedure, shortened: as §1
KB [3] = assay: Cytotoxicity against human KB cells assessed as inhibition of cell proliferation after 72 hrs by MTS assay; format: functional, cell-based; procedure, shortened: as §1
[4] = Inhibition of sheep brain tubulin polymerization after 15 mins by turbidimetry analysis; parameters: species or system Ovis aries; procedure, shortened: as §2
KB [5] = assay: Cytotoxicity against human KB cells; format: functional, cell-based
Procedure, shortened: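 KB cells seeded at 650 cells/well and dosed 24 h later with compounds in DMSO (1% final). Screened at 10^-5 and 10^-6 M in triplicate, with docetaxel 2.5 10^-10 M as reference. After 72 h, MTS was added for 3 h at 37 °C and A490 was read. Inhibition was derived from treated/control OD. IC50 was run in separate duplicate when inhibition exceeded 80% at 10^-5 M.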

[6] = Inhibition of tubulin polymerization
Procedure, shortened: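 Sheep brain microtubule protein was purified by two assembly/disassembly cycles (37 °C/0 °C) in 100 mM MES pH 6.6, 1 mM EGTA, 0.5 mM MgCl2. Samples were incubated 10 min at 37 °C, then 5 min at 0 °C, and polymerization was read by turbidimetry at 350 nm. Compounds were tested at 6.7 10^-5 M in triplicate, with deoxypodophyllotoxin as reference.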

| Compound | inhibition of growth at 1 µM (KB [1]) | inhibition (Ovis aries) | inhibition of growth at 10 µM (KB [2]) | IC50 (KB [3]) | IC50 [4] | IC50 (KB [5]) | IC50 [6] |
| --- | --- | --- | --- | --- | --- | --- | --- |
| COc1cc2c(cc1OC)-c1ccccc1C(NC(=O)C(F)(F)F)CC2=O (stereo unspecified) | 0% | 12% | 92% |  |  |  |  |
| COc1ccc2c(c1)C(NC(=O)C(F)(F)F)CC(O)c1cc(OC)c(OC)c(OC)c1-2 (stereo unspecified) | 0% | 18% | 94% | 1600 nM |  |  |  |
| COc1cc2c(cc1OC)C(O)CC(NC(=O)C(F)(F)F)c1cc(O)ccc1-2 (mixture of isomers) | 0% | 13% | 2% |  |  |  |  |
| COc1ccc2c(c1)C(NC(=O)C(F)(F)F)CC(=O)c1cc(OC)c(OC)cc1-2 (stereo unspecified) | 0% | 63% | 38% |  | 60000 nM |  |  |
| COc1cc2c(cc1OC)[C@H](O)C[C@@H](NC(=O)C(F)(F)F)c1ccccc1-2 (racemic) | 0% | 23% | 9% |  |  |  |  |
| COc1ccc2c(c1)[C@@H](NC(C)=O)CCc1cc(OC)c(OC)c(OC)c1-2 |  |  |  |  |  | 19 nM | 700 nM |
| COc1cc2c(c(OC)c1OC)-c1ccc(O)cc1C(NC(=O)C(F)(F)F)CC2=O (stereo unspecified) | 37% | 62% | 96% | 330 nM | 37000 nM |  |  |
| COc1cc2c(c(OC)c1OC)-c1ccccc1C(NC(=O)C(F)(F)F)CC2O (mixture of isomers) | 0% | 89% | 8% |  | 13000 nM |  |  |
| COc1cc2c(c(OC)c1OC)-c1ccc(O)cc1C(NC(=O)C(F)(F)F)CC2O (mixture of isomers) | 0% | 29% | 60% |  |  |  |  |
| COc1cc2c(c(OC)c1OC)-c1ccccc1C(NC(=O)C(F)(F)F)CC2=O (stereo unspecified) | 18% | 48% | 91% | 2950 nM | 80000 nM |  |  |
| COc1ccc2c(c1)C(NC(=O)C(F)(F)F)CC(O)c1cc(OC)c(OC)cc1-2 (mixture of isomers) | 0% | 2% | 9% |  |  |  |  |
| COc1ccc(-c2ccc(OC)c3c2C(NC(=O)C(F)(F)F)CC3=O)c(OC)c1OC (stereo unspecified) | 0% | 33% | 97% | 1250 nM |  |  |  |
| COc1ccc2c(c1)C(NC(=O)C(F)(F)F)CC(=O)c1cc(OC)c(OC)c(OC)c1-2 (racemic) | 98% | 89% | 96% | 45 nM | 12000 nM |  |  |
| COc1cc([C@@H]2c3cc4c(cc3C[C@H]3COC(=O)[C@@H]32)OCO4)cc(OC)c1OC [DESOXYPODOPHYLLOTOXIN] | 100% | 100% | 100% | 3 nM | 3200 nM |  |  |
| COc1cc2c(cc1OC)-c1ccc(O)cc1C(NC(=O)C(F)(F)F)CC2=O (stereo unspecified) | 0% | 24% | 40% |  |  |  |  |
